# DSG3 Ab inh – inhibitors of pemphigus antibody binding to DSG3, primary screen, biochemical, bead-based, flow cytometry, scFv-GFP; binding (percent of control), % at 10 µM; 310,000 tested, 0.48% active; DSG3-coupled beads, scFv-anti-DSG3-GFP binding; active compounds read low;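 active means binding more than 3 SD below its plate's average and above zero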;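 further: hits lower antibody fragment binding to DSG3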
# Target sequence (P32926 whole entry, looked up, the tested form may be a part): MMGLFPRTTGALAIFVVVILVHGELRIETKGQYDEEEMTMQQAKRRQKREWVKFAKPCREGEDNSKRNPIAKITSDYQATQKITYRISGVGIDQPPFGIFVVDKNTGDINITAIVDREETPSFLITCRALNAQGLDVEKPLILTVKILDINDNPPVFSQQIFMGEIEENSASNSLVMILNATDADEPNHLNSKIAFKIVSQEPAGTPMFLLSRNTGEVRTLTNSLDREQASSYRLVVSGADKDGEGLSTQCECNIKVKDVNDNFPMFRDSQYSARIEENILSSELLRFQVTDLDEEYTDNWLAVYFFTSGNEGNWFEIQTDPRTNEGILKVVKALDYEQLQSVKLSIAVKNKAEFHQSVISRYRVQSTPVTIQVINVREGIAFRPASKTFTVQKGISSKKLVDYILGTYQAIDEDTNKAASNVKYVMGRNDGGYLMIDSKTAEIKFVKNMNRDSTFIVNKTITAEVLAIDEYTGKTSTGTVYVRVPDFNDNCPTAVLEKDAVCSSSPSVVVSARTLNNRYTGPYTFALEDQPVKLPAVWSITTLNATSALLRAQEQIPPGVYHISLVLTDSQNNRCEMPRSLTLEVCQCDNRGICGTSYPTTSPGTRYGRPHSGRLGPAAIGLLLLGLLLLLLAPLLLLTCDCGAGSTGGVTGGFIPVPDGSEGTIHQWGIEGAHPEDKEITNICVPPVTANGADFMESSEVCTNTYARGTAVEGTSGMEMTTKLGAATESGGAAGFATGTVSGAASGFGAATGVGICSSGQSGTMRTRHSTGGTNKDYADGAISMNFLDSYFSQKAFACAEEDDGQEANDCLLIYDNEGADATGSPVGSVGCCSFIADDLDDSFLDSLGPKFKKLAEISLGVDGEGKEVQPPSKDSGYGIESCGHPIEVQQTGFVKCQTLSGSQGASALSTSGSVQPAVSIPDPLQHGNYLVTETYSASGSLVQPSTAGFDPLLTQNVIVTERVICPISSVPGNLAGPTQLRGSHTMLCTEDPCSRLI
# NALP1 yeast inh – NALP1 inflammasome inhibitors in reconstituted yeast, colorimetric, S. cerevisiae, triplicate retest | S. cerevisiae NALP1/ASC/caspase-1 growth, X-gal OD620, 72 h | AID 2071, 2009 | 280,000 tested, 0.61% active | inhibition, % at 10 µM; in the data active means inhibition mostly above about 24%, no sharp cut-off; inactive means mostly below about 32%
# PolyA inhibitor – polyadenylation inhibitors in yeast reporter cells, primary screen, luminescence, S. cerevisiae | S. cerevisiae SKY197-pL101 polyadenylation reporter, beta-gal luminescence; efflux-impaired pdr1/pdr3 knockout yeast; score 100 = 6 SD above DMSO | activity score, % at 12 µM | 300,000 tested, 0.02% active | AID 1875, 2009;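 active means lowest replicate activity score at least 50, where 100 means six control SD above control mean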;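 further: yeast exposed to compound for 9 h at 30 °C; higher score means more reporter readthrough which indicates perturbed polyadenylation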
# NLRP3 yeast inh – NALP3 inflammasome inhibitors in reconstituted yeast, primary screen, luminescence, uHTS | Yeast reconstituted NLRP3/ASC/caspase-1, beta-gal luminescence, 24 h | inhibition, % at 10 µM | 330,000 tested, 0.39% active | AID 2825, 2010;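 active means inhibition of 50% or more; inactive means inhibition below 50%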;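 further: plate controls were induced DMSO wells for no effect and uninduced yeast grown without galactose for full effect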
# Arr AP2 block – inhibitors of beta-arrestin/AP2 binding, primary screen, biochemical, GPCR trafficking, flow cytometry; inhibition, % at 10 µM; FITC-arrestin peptide / GST-AP2 beads; AP2 beta2 appendage carries R879A mutation; 340,000 tested, 0.31% active; AID 504490, 2011;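 active means inhibition above a set limit, near 3 SD of compounds lacking own fluorescence, cut at about 54% in these data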;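 further: plate controls were DMSO wells for no effect and 5 µM unlabelled arrestin peptide for full effect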
#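 System: GST-AP2 R879A glutathione beads | Also added: FITC-arrestin peptide, 50 nM | Times: 12 min plus 1 h, RT | Signal: Bead flow cytometry, FITC channel | Buffer or medium: PBS with 0.05% Tween 20 and 0.1% BSA | Read-out basis: Percent drop in bead-associated FITC signal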
# ALR inh – inhibitors of human ALR sulfhydryl oxidase, primary screen, biochemical, H2O2 detection, HRP-luminol luminescence, single point | FAD-linked sulfhydryl oxidase ALR (Homo sapiens), P55789 | purified ALR, DTT oxidation | inhibition, % (test concentration not listed) | 290,000 tested, 3.8% active | AID 485317, 2010;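 active means mean replicate inhibition above about 79%, with every replicate also reaching it, limit read from the data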
# Active calls of the source: *; ? = inconclusive; · = no result given. Hits are enriched below; roughly 4.6% of the tested compounds scored in any of these assays.
SMILES,DSG3 Ab inh,NALP1 yeast inh,PolyA inhibitor,NLRP3 yeast inh,Arr AP2 block,ALR inh
CCc1c(O)nc(SCC(=O)Nc2nc3ccccc3s2)n(-c2ccc(C)cc2)c1=O,108,·,-10,24,11,98*
COc1ccc(NC(=O)NCc2ccc3c(c2)OCO3)cc1,82*,-5,11,14,8,0
C[C@H]1CN([C@@H](C)CO)C(=O)CCCn2nncc2CO[C@@H]1CN(C)C(=O)c1ccc2ccn(C)c2c1,102,·,·,·,·,·
COc1ccccc1N(C)S(=O)(=O)c1ccc(C(=O)N(C)Cc2cccc(F)c2)cc1,107,·,·,·,·,·
Cc1ccc(-n2nc3c(c2NC(=O)C(C)C)CS(=O)(=O)C3)c(C)c1,108,-13,9,10,31,2
O=S(=O)(/N=S1/CC=CCN1S(=O)(=O)c1ccccc1)c1ccccc1 (stereo unspecified),102,8,-1,-8,15,99*
CC(C)COc1ccc(C(=O)CCN2CCCCC2)cc1,107,15,-8,9,-7,0
CCn1cc(CN2CCC(C(=O)Nc3ccc(Oc4ccccc4)nc3)CC2)cn1,103,34*,1,5,16,-1
O=c1cc(-c2ccc(O)c(O)c2)oc2c(C3O[C@H](CO)[C@@H](O)[C@H](O)[C@H]3O)c(O)cc(O)c12 (stereo partly specified),105,11,-5,22,7,99*
CCN(CC)c1ccc2cc(-c3nc4ccccc4[nH]3)c(=O)oc2c1,374,41,16,-9,-73,-5
O=C(CSCc1ccccc1Cl)N/N=C/c1ccco1,95,-2,18,-6,0,-3
CC(C)c1ccc(SCc2noc(C(=O)NCC3CCCO3)c2C(=O)O)cc1 (stereo unspecified),100,11,-14,8,21,97*
COc1ccc(/C=N/Nc2cc(C)nc(N)n2)cc1,100,43,0,14,5,0
CCc1ccc(S(=O)(=O)/N=C2\C=C(NS(=O)(=O)c3ccccc3)C(=O)c3ccccc32)cc1,49*,14,3,12,-8,·
Cc1cc(C)c(S(=O)(=O)N2CCOC2CNC(=O)C(=O)NCCCN2CCOCC2)c(C)c1 (stereo unspecified),99,12,8,6,25,-6
O=C(NC1CCCCC1)N1CCN(C(c2ccccc2)c2ccccc2)CC1,103,41*,0,15,6,-6
Nc1ccc2nc(Cc3ccccc3)[nH]c2c1,92,·,0,-2,-10,100*
COc1ccc(/C=C(\C#N)C(=O)OCC(=O)NC2CC2)cc1,58*,8,8,-2,-2,2
CC(C)NC(=O)c1ccc(CSCc2ccccc2Cl)o1,94,8,-12,31,-18,99*
Cc1cccc(/C(N)=N/OC(=O)Cc2ccccc2)c1,103,-12,-8,6,38,-7
O=S(=O)(c1cccs1)N1CCN(c2ccc(O)cc2)CC1,99,35*,-7,24,36,·
Cc1c(O)ccc2c(CN(C)Cc3ccccc3)cc(=O)oc12,95,-6,-5,1,-12,86*
Cc1cc(CCNC=O)c(C)c2c1oc1ccccc12,97,·,·,·,20,·
CCC(=O)N1CCN(c2ccc(NC(=O)COc3ccccc3[N+](=O)[O-])cc2)CC1,92,22,?,-9,-8,-1
COc1cc(/C=N/NC(=O)CCN2CCN(c3ccccc3)CC2)cc(OC)c1OC,110,29,·,21,10,93*
CC(=O)C1=C(O)C(=O)N(c2ccc(Br)cc2)C1c1ccccc1[N+](=O)[O-] (stereo unspecified),94,-10,14,19,38,21
